The source made the active and inactive calls. The calls are words filed in the database; no cut-off is given here.
Experiments:
[1] = species: Rattus norvegicus; test: Inhibition of soluble guanylyl cyclase in rat aortic smooth muscle cells assessed as inhibition of SNP-stimulated cGMP formation by immunoassay
Summary of the method: (§1)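 Rat aortic smooth muscle cells were grown in high-glucose DMEM with 10% foetal calf serum plus penicillin/streptomycin, and passages 3–4 were used at confluence. Cells were pretreated with IBMX (1 mM, 5 min) to block phosphodiesterase, then exposed to compound for 20 min with IBMX still present. They were then stimulated with SNP for 15 min, and cGMP was measured by enzyme immunoassay.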

[2] = species: Rattus norvegicus; test: Inhibition of soluble guanylyl cyclase in rat aortic smooth muscle cells assessed as inhibition of SNP-stimulated cGMP formation at 0.1 uM by immunoassay; summary of the method: as §1
[3] = species: Rattus norvegicus; test: Inhibition of soluble guanylyl cyclase in rat aortic smooth muscle cells assessed as inhibition of SNP-stimulated cGMP formation at 10 uM by immunoassay; summary of the method: as §1

SMILES | inhibition [1] | inhibition [2] | inhibition [3]
COc1ccc(-c2ccc3c(c2)-n2c(noc2=O)CO3)cc1 | – | Active | Active
O=c1[nH]nc2n1-c1cc(Br)ccc1OC2 | inactive | – | –
O=c1c2ccc(Cl)cc2nc2n1-c1ccccc1OC2 | – | Active | Active
O=c1onc2n1-c1cc(-c3cccc(C(F)(F)F)c3)ccc1OC2 | – | Active | Active

Results, then the molecule that gave them:

inhibition [1] | inhibition [2] | inhibition [3] | SMILES
inactive | – | – | O=c1c2ccccc2nc2n1-c1cc(Br)ccc1OC2
Dose-dependent effect | 85% | Active | O=c1onc2cnc3ccccc3n12
inactive | – | – | O=C1c2ccccc2-n2c(noc2=O)[C@@H]2CCCN12
inactive | – | – | O=c1c2ccccc2nc2n1-c1ccccc1OC2
– | Active | Active | O=c1onc2n1-c1ncccc1OC2
